Test [1] has as its target T1, Prothrombin (Homo sapiens, UniProt P00734). Kind of test: Binding affinity against thrombin. Summed up:
(§1)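 Human α-thrombin or human γ-thrombin was assayed with S-2238 (H-D-Phe-Pip-Arg-pNA), with velocity measured over 2 min at 25 °C. A 2 h preincubation screened for slow binding. For competitive inhibitors, Ki came from Lineweaver–Burk plots at five substrate concentrations over 10-fold around Km; slow binders were fitted to the slow-binding rate equations. At least five points were run in duplicate.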

The next test has as its target Coagulation factor X (Homo sapiens, UniProt P00742). Kind of test: Binding affinity against Coagulation factor X. In a few lines:
(§2)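 Chromogenic pNA assays used human plasma factor Xa with S-2222, human plasmin with S-2251, human kidney urokinase with S-2444, and human plasma activated protein C with S-2366. Rates were read over 2 min at 25 °C. A 2 h enzyme–inhibitor preincubation tested for slow binding. For non-slow binders, Ki came from Lineweaver–Burk plots at five substrate levels over a 10-fold range around Km, using at least five points in duplicate.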

Test [2] in a line: Binding affinity against protein Ca. In a few lines:
as §2

Test [3] addresses T1, Prothrombin. Kind of test: Binding affinity against alpha thrombin. In a few lines: as §1
The target in test [4] is Plasma kallikrein (Homo sapiens) (UniProt P03952). Kind of test: Binding affinity against plasma kallikrein.
Chain of Plasma kallikrein (Homo sapiens) (P03952 whole entry, looked up): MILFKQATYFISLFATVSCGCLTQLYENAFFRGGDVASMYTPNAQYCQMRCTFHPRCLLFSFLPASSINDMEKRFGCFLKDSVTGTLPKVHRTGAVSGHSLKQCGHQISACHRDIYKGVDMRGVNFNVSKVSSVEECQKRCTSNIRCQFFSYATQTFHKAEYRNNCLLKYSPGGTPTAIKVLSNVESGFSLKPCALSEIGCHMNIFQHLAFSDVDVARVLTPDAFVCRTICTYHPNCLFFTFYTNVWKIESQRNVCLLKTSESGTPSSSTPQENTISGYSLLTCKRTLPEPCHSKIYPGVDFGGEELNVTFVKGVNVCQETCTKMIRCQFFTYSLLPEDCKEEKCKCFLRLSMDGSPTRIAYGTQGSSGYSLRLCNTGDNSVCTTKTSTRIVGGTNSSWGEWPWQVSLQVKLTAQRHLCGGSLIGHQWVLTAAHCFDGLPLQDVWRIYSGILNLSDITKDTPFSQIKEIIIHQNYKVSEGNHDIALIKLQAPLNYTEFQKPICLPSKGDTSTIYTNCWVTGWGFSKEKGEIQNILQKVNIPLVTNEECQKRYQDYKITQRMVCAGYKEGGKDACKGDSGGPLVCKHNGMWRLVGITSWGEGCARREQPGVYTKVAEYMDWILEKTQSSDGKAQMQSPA
The target in a further test is T2, Serine protease 1 (Bos taurus, UniProt P00760).
T2 sequence (P00760 whole entry): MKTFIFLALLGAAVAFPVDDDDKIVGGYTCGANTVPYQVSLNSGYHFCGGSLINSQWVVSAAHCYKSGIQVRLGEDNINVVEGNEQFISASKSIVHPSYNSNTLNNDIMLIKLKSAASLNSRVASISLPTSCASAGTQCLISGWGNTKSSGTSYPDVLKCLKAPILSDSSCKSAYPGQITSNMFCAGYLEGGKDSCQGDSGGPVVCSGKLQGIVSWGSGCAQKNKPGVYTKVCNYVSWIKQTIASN
Kind of test: Binding affinity against Trypsin. Summed up:
(§3)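 Enzymes: bovine pancreatic α-chymotrypsin with S-2586 (MeO-Suc-Arg-Pro-Tyr-pNA), human plasma kallikrein with S-2288, porcine pancreatic elastase with Suc-Ala-Ala-Ala-pNA, and bovine pancreatic trypsin. Initial velocity was read at 25 °C over 2 min. A 2 h preincubation was used to screen for slow binding. For competitive inhibitors, Ki came from Lineweaver–Burk plots at five substrate concentrations spanning 10-fold around Km, using at least five points in duplicate.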

The target in another test is Plasminogen (Homo sapiens, UniProt P00747). Kind of test: Binding affinity against plasmin. In a few lines: as §2
Chain of Plasminogen (P00747 97-580 limits assumed): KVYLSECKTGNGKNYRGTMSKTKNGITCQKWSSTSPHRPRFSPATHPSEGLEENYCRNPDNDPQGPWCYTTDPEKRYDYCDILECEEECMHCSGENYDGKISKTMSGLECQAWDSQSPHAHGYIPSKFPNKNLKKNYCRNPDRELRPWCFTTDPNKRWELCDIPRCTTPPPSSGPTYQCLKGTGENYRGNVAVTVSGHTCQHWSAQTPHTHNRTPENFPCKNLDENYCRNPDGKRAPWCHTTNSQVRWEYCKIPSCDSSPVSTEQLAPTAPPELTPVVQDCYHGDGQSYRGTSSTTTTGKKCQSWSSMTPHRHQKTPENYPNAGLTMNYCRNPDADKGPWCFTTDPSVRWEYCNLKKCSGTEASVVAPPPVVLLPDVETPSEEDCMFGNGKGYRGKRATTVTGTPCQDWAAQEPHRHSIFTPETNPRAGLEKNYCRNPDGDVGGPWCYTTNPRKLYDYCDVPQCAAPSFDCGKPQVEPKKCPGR
Chain of Plasminogen (P00747 581-810 limits assumed): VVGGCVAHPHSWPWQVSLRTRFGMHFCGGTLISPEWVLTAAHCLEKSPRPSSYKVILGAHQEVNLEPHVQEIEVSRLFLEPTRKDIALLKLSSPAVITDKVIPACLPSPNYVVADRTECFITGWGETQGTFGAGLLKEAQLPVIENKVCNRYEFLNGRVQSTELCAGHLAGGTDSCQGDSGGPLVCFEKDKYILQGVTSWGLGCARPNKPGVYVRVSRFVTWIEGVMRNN
The target of another test is Chymotrypsinogen A (Bos taurus, UniProt P00766). Description: Binding affinity against Chymotrypsin. Summed up:
as §3

Test [5] is described as follows: Concentration of inhibitor required to produce a 2-fold prolongation in activated partial Thromboplastin time (APTT) in human plasma. The format is functional. In a few lines:
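Pooled citrated normal human plasma, APTT reagent and inhibitor were incubated for 5 min at 37 °C. Clotting was started with CaCl2 from a 25 mM aqueous solution and timed on a coagulometer. The inhibitor concentration that doubled the APTT was determined in duplicate.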

Test [6] has as its target Urokinase-type plasminogen activator (Homo sapiens, UniProt P00749). Description: Binding affinity against Urokinase plasminogen activator. In a few lines: as §2
The target of test [7] is T1, Prothrombin. Kind of test: Binding affinity against gamma thrombin. Summed up:
as §1

Test [8] deals with T1, Prothrombin. Kind of test: Concentration of inhibitor required to produce a 2-fold prolongation in Thrombin time (TT). In a few lines:
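Pooled citrated normal human plasma was incubated with inhibitor for 1 min at 37 °C; the inhibitor was serially diluted in buffer from a DMSO stock. Human α-thrombin was then added from a 5 units/mL solution in 50 mM sodium phosphate, 0.1% PEG, pH 7.4. Clotting was timed on a coagulometer, and the concentration that doubled the thrombin time was determined in duplicate.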

Chain of Coagulation factor X (P00742 41-179 limits assumed): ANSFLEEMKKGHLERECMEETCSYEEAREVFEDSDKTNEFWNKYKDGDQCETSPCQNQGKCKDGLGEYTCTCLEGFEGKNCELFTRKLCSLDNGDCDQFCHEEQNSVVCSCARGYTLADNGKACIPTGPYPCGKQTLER
Chain of Coagulation factor X (P00742 235-488 limits assumed): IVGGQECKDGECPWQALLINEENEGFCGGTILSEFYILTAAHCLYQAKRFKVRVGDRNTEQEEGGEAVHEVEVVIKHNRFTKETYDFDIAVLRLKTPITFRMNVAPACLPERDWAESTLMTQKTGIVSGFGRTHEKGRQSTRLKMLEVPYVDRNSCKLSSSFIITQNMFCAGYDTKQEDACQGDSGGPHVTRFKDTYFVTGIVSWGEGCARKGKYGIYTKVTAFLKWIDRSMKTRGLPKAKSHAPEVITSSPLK

Regarding `CCC(NC(=O)[C@@H]1CCCN1C(=O)[C@H](Cc1ccccc1)NC(=O)OCc1ccccc1)B1O[C@@H]2CC3CC(C3(C)C)[C@]2(C)O1` (stereo partly drawn), the affinity at Prothrombin [1] corresponds to a Ki of 1000 nM.

As for `COCCCC(NC(=O)[C@@H]1CCCN1C(=O)[C@H](Cc1ccccc1)NC(=O)OCc1ccccc1)B1O[C@@H]2CC3CC(C3(C)C)[C@]2(C)O1` (stereo partly drawn), the inhibition constant Ki – broadly, a dissociation constant, usually derived from enzyme kinetics or from competition with a known ligand – on Prothrombin [1] was 11000 nM.

As for `CCCCCC(NC(=O)[C@@H]1CCCN1C(=O)[C@H](Cc1ccccc1)NC(=O)OCc1ccccc1)B1O[C@@H]2CC3CC(C3(C)C)[C@]2(C)O1` (stereo in doubt; 3) [listing 1 of 2 here], the Ki at Coagulation factor X was 580 nM; in test [2] it was 1600 nM; on Prothrombin [3], 19 nM; in [4], 120000 nM; on Serine protease 1, 320 nM; at Plasminogen, 2900 nM. Moreover, the inhibition constant Ki at Chymotrypsinogen A was determined as 115 nM; at Prothrombin [1], 19 nM; in test [6], 23000 nM; on Prothrombin [7], 19 nM. The compound also had an APTT in [5] of 2.3 µM.

As for `CCC(C)(C)C(NC(=O)[C@@H]1CCCN1C(=O)[C@H](Cc1ccccc1)NC(=O)OCc1ccccc1)B1O[C@@H]2CC3CC(C3(C)C)[C@]2(C)O1` (stereo partly drawn), the Ki at Coagulation factor X turned out to be 2600 nM; in [2], 4200 nM; on Prothrombin [3], 7 nM; in [4], 9500 nM; on Serine protease 1 it was 270 nM; on Plasminogen, 5500 nM. In addition, the inhibitory constant (Ki) came out at 152 nM on Chymotrypsinogen A, 7 nM on Prothrombin [1], 15000 nM in test [6] and 24 nM at Prothrombin [7]. The compound also yielded a TT at Prothrombin [8] of 1.1 µM. In test [5], this compound returned an APTT of 4 µM.

`CCCCCC(NC(=O)[C@@H]1CCCN1C(=O)[C@H](Cc1ccccc1)NC(=O)OCc1ccccc1)B1O[C@@H]2CC3CC(C3(C)C)[C@]2(C)O1` (stereo in doubt; 2): the inhibition constant Ki at Prothrombin [1] was 26 nM.

Regarding `CC(C)C(NC(=O)[C@@H]1CCCN1C(=O)[C@@H](NC(=O)OCc1ccccc1)C(c1ccccc1)c1ccccc1)B1O[C@@H]2CC3CC(C3(C)C)[C@]2(C)O1` (stereo partly drawn), the inhibition constant (Ki) at Prothrombin [1] worked out at 19 nM.

As to `CC1(C)C2CC1[C@]1(C)OB(C(CCCBr)NC(=O)[C@@H]3CCCN3C(=O)[C@H](Cc3ccccc3)NC(=O)OCc3ccccc3)O[C@@H]1C2` (stereo in doubt; 13), at Prothrombin [1], the Ki is 15000 nM.

At Prothrombin [1], `Cc1ccc(CCC(NC(=O)[C@@H]2CCCN2C(=O)[C@H](Cc2ccccc2)NC(=O)OCc2ccccc2)B2O[C@@H]3CC4CC(C4(C)C)[C@]3(C)O2)cc1` (stereo partly drawn) yielded a Ki of 20 nM.

With `CC1(C)C2CC1[C@]1(C)OB(C(Cc3ccccc3)NC(=O)[C@@H]3CCCN3C(=O)[C@@H](NC(=O)OCc3ccccc3)C(c3ccccc3)c3ccccc3)O[C@@H]1C2` (stereo partly drawn), the inhibition constant Ki on Coagulation factor X was 4300 nM; in [2] it was more than 4800 nM; on Prothrombin [3] it was 130 nM; in test [4], 9500 nM; at Serine protease 1 it was 440 nM; at Plasminogen it was 3000 nM. In addition, the inhibitory constant (Ki) at Chymotrypsinogen A was 21 nM; on Prothrombin [1], 130 nM; in test [6] it was more than 48000 nM; at Prothrombin [7], 59 nM. The compound also returned a TT on Prothrombin [8] of 5.2 µM. Also, the APTT in test [5] was more than 50 µM.

Consider `CCCCCC(NC(=O)[C@@H]1CCCN1C(=O)[C@H](Cc1ccccc1)NC(=O)OCc1ccccc1)B1O[C@@H]2CC3CC(C3(C)C)[C@]2(C)O1` (stereo in doubt; 3) [listing 2 of 2 here], for which, on Prothrombin [8], the TT was 0.54 µM.

As to `CC1(C)C2CC1[C@]1(C)OB(C(CCCBr)NC(=O)[C@@H]3CCCN3C(=O)[C@H](Cc3ccccc3)NC(=O)OCc3ccccc3)O[C@@H]1C2` (stereo in doubt; 14), on Prothrombin [1], the affinity, expressed as Ki, was 130 nM.

Regarding `COCCCC(NC(=O)[C@@H]1CCCN1C(=O)[C@@H](NC(=O)OCc1ccccc1)C(c1ccccc1)c1ccccc1)B1O[C@@H]2CC3CC(C3(C)C)[C@]2(C)O1` (stereo partly drawn), the Ki on Coagulation factor X came to 7200 nM; in test [2], 2400 nM; on Prothrombin [3], 2 nM; in [4], 34000 nM; at Serine protease 1, 54 nM; at Plasminogen, 12000 nM. For the same compound, the Ki on Chymotrypsinogen A came out at 2960 nM; at Prothrombin [1], 3 nM; in test [6] it was 33000 nM; at Prothrombin [7], 4 nM. At Prothrombin [8], this compound displayed a TT of 0.63 µM. This compound returned an APTT in [5] of 20 µM.

`CC1(C)C2CC1[C@]1(C)OB(C(CCCBr)NC(=O)[C@@H]3CCCN3C(=O)[C@H](Cc3ccccc3)NC(=O)OCc3ccccc3)O[C@@H]1C2` (stereo in doubt; 12) yielded a Ki at Prothrombin [1] of 7 nM.

For `CC1(C)C2CC1[C@]1(C)OB(C(CCCl)NC(=O)[C@@H]3CCCN3C(=O)[C@H](Cc3ccccc3)NC(=O)OCc3ccccc3)O[C@@H]1C2` (stereo partly drawn), at Prothrombin [1], the Ki came out at 29 nM.

`COCCC[C@@H](NC(=O)[C@@H]1CCCN1C(=O)[C@@H](Cc1ccccc1)NC(=O)OCc1ccccc1)B1O[C@@H]2CC3CC(C3(C)C)[C@]2(C)O1` (stereo in doubt; 10): the affinity at Prothrombin [1], expressed as Ki, was 7 nM.

As for `COCCC[C@@H](NC(=O)[C@@H]1CCCN1C(=O)[C@@H](Cc1ccccc1)NC(=O)OCc1ccccc1)B1O[C@@H]2CC3CC(C3(C)C)[C@]2(C)O1` (stereo in doubt; 9a) [listing 1 of 2 here], the inhibition constant (Ki) at Coagulation factor X is 3100 nM; in [2], 2100 nM; at Prothrombin [3] it was 7 nM; in [4] it was 6100 nM; on Serine protease 1, 670 nM; at Plasminogen, 7800 nM. In addition, the Ki on Chymotrypsinogen A was determined as 1210 nM; at Prothrombin [1], 7 nM; in test [6], 81000 nM; at Prothrombin [7], 28 nM. This compound showed an APTT in test [5] of 3.4 µM.

In the case of `CCC(C)(C)C(NC(=O)[C@@H]1CCCN1C(=O)[C@H](Cc1ccc2ccccc2c1)NC(=O)OCc1ccccc1)B1O[C@@H]2CC3CC(C3(C)C)[C@]2(C)O1` (stereo partly drawn), the Ki at Coagulation factor X came to 23000 nM; in [2] it was 32000 nM; at Prothrombin [3], 82 nM; in test [4], 370000 nM; on Serine protease 1 it was 2400 nM; on Plasminogen, 13000 nM. The inhibition constant Ki worked out at 1460 nM at Chymotrypsinogen A, 140000 nM in [6] and 140 nM on Prothrombin [7]. In addition, the TT at Prothrombin [8] stood at 16 µM. Moreover, the APTT in test [5] was found to be 110 µM.

With `CCCCCCCCC(NC(=O)[C@@H]1CCCN1C(=O)[C@H](Cc1ccccc1)NC(=O)OCc1ccccc1)B1O[C@@H]2CC3CC(C3(C)C)[C@]2(C)O1` (stereo partly drawn), the TT at Prothrombin [8] is 3.9 µM. Moreover, in test [5], the APTT is more than 50 µM. Besides, the Ki on Prothrombin [1] was 43 nM.

As for `COCCC[C@@H](NC(=O)[C@@H]1CCCN1C(=O)[C@@H](Cc1ccccc1)NC(=O)OCc1ccccc1)B1O[C@@H]2CC3CC(C3(C)C)[C@]2(C)O1` (stereo in doubt; 11), the affinity on Prothrombin [1], expressed as Ki, was 120 nM.

As to `CC1(C)C2CC1[C@]1(C)OB(C(CCC3OCCO3)NC(=O)[C@@H]3CCCN3C(=O)[C@H](Cc3ccccc3)NC(=O)OCc3ccccc3)O[C@@H]1C2` (stereo partly drawn), the TT on Prothrombin [8] is 3.4 µM. In addition, the APTT in [5] came to 18 µM. At Prothrombin [1], this compound returned a Ki of 25 nM.

As for `COCCC[C@@H](NC(=O)[C@@H]1CCCN1C(=O)[C@@H](Cc1ccccc1)NC(=O)OCc1ccccc1)B1O[C@@H]2CC3CC(C3(C)C)[C@]2(C)O1` (stereo in doubt; 9a) [listing 2 of 2 here], the TT at Prothrombin [8] stood at 2.8 µM.

`CCCCCC(NC(=O)[C@@H]1CCCN1C(=O)[C@H](Cc1ccccc1)NC(=O)OCc1ccccc1)B1O[C@@H]2CC3CC(C3(C)C)[C@]2(C)O1` (stereo in doubt; 21) returned a Ki at Prothrombin [1] of 100 nM.

On to `COCCC[C@@H](NC(=O)[C@@H]1CCCN1C(=O)[C@@H](Cc1ccccc1)NC(=O)OCc1ccccc1)B1O[C@@H]2CC3CC(C3(C)C)[C@]2(C)O1` (stereo in doubt; 9b), for which, on Prothrombin [1], the affinity corresponds to a Ki of 7 nM.

Compound `COCCC(NC(=O)[C@@H]1CCCN1C(=O)[C@H](Cc1ccccc1)NC(=O)OCc1ccccc1)B1O[C@@H]2CC3CC(C3(C)C)[C@]2(C)O1` (stereo partly drawn) displayed a Ki at Prothrombin [1] of 21 nM.

In the case of `CC1(C)C2CC1[C@]1(C)OB(C(Cc3ccccc3)NC(=O)[C@@H]3CCCN3C(=O)[C@H](Cc3ccccc3)NC(=O)OCc3ccccc3)O[C@@H]1C2` (stereo partly drawn), the Ki at Coagulation factor X was 1200 nM; in test [2], more than 4300 nM; at Prothrombin [3] it was 18 nM; in test [4] it was more than 4300 nM; at Serine protease 1, 150 nM; on Plasminogen it was 4500 nM. For the same compound, the Ki was 11 nM on Chymotrypsinogen A, 18 nM at Prothrombin [1], more than 4300 nM in test [6] and 11 nM on Prothrombin [7]. This compound also yielded a TT on Prothrombin [8] of 0.53 µM. In test [5], this compound returned an APTT of 2.5 µM.

These data come from ChEMBL document CHEMBL1128727, “Characterization of a class of peptide boronates with neutral P1 side chains as highly selective inhibitors of thrombin” (J Med Chem, 1995).
